Laboratory results published in BindingDB's records for doi:10.1016/j.bmcl.2007.03.101 (Eli Lilly, 2007).

Biological target: T1, 5-hydroxytryptamine receptor 1A (Homo sapiens, UniProt P08908)
T1 sequence (P08908 whole entry): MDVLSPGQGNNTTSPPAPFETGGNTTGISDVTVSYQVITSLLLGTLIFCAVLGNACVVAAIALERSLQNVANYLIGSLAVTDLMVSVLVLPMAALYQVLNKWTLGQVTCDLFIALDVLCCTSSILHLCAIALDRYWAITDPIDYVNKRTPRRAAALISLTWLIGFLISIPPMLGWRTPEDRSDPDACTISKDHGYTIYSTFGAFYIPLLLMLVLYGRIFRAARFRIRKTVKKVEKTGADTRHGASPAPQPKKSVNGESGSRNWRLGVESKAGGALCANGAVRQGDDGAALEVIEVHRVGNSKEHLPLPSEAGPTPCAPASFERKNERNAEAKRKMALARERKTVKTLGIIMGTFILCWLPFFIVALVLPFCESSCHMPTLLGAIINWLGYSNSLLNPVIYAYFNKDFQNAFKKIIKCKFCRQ
Experiment: Displacement of [3H]8-OH-DPAT from human 5HT1A expressed in LM(tk-) cells
Method in brief: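 Human 5-HT1A was cloned into L-M(tk-) cells, and membrane homogenates were prepared. Binding used [3H]-8-OH-DPAT as radioligand. Ki (nM) is the mean of runs in triplicate.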

C[C@H]1CN(c2cccc3cc(F)ccc23)CCN1CC[C@H]1OCC2=CC(C(N)=O)=CCC21 (stereo partly drawn) [(1R)-1-(2-((S)-4-(6-fluoronaphthalen-1-yl)-2-methylpiperazin-1-yl)ethyl)-1,3,7,7a-tetrahydroisobenzofuran-5-carboxamide]
Ki: 13 nM
